JMJD2C inh: inhibitors of GASC-1 histone demethylase, primary screen, biochemical, fluorescence, DELFIA europium | inhibition, % at 2.35 µM | GST-JMJD2C(1-420) H3K9me3 demethylation | Lysine-specific demethylase 4C (Homo sapiens), Q9H3R0 | AID 2099, 2009 | hit rate 0.069% among 330,000;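 active = more than half of a compound's replicate wells show inhibition beyond 50%, single wells judged on their own value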;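 note: signal counts dimethyl H3K9 product captured on neutravidin plate; 0% = median of DMSO wells and 100% = 0.3 times that DMSO median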
HTRA1 inhibitor: HTRA1 serine protease inhibitors, primary screen, biochemical, fluorescence polarization, HTS. inhibition, % at 5.96 µM. AID 504803, 2011. hit rate 0.5% among 340,000. recombinant HTRA1, FP-rhodamine activity-based probe; in the data active = inhibition above about 36%;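 note: 0% = enzyme with DMSO and 100% = wells lacking enzyme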
Target sequence (Q92743 whole entry, looked up): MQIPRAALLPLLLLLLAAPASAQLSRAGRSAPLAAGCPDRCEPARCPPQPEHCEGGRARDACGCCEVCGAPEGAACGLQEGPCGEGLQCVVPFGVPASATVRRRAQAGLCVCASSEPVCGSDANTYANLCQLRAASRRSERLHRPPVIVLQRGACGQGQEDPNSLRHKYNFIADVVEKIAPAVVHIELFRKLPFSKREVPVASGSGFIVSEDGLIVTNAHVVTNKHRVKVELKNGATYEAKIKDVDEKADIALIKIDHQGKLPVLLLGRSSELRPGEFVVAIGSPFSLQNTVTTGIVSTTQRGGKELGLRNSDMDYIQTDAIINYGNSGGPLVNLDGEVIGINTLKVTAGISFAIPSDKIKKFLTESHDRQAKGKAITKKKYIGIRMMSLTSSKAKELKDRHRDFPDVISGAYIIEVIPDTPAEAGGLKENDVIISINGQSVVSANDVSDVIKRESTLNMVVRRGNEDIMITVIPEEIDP
ABHD4 inh: ABHD4 inhibitors, primary screen, biochemical, fluorescence polarization, mouse | (Lyso)-N-acylphosphatidylethanolamine lipase (Mus musculus), Q8VD66 | purified mABHD4, FP-Rh probe fluorescence polarization | inhibition, % at 8.92 µM | hit rate 0.54% among 370,000;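 active = inhibition exceeding the mean over every tested compound plus 3 SD, cut at about 30% in these data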;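 note: 0% = plate median of compound wells and 100% = S159A mutant with DMSO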
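Assay system: mouse ABHD4 enzyme, wild type / Also added: fluorescent activity-based probe FP-Rh / Doses: single nominal dose of 8.92 µM, 0.89% DMSO final / Timing: 45 min compound pre-incubation plus 60 min probe step, 25 °C / Signal: FP readout, ex 525 nm / em 598 nm / Control set: S159A mutant/DMSO as 100%, compound-well median as 0%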
SIAE inh: human SIAE inhibitors, primary screen, biochemical, fluorescence polarization, FP-Rh probe, 1536-well HTS; Sialate O-acetylesterase (Homo sapiens), Q9HAT2; SIAE FP-Rh probe binding; inhibition, % at 9.66 µM; hit rate 0.69% among 370,000; AID 1053197, 2014;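 active = inhibition above a cutoff: mean of compounds within the control limits plus 3 SD of those, cut at about 17% in these data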;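 note: 0% = plate median of compound wells and 100% = probe without SIAE protein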
PRMT1 FP inh: PRMT1 methyltransferase inhibitors, primary screen, biochemical, fluorescence polarization; inhibition, % at 2.79 µM; hit rate 1.3% among 370,000; Protein arginine N-methyltransferase 1 (Homo sapiens), Q99873; recombinant PRMT1, activity-based probe fluorescence polarization; AID 652257, 2013;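 active = inhibition above about 21% made by adding two undisclosed values, limit read from the data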
SIAE inh conf: human SIAE inhibitors, retest, confirmation, biochemical, fluorescence polarization, FP-Rh probe, triplicate; shares compounds with SIAE inh; SIAE FP-Rh activity-based probe; inhibition, % at 9.66 µM; hit rate 13% among 2,300;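 active = mean inhibition of the replicates above the hit cutoff set in the primary screen, cut at about 17% in these data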;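 note: 0% = SIAE with DMSO and probe and 100% = probe without SIAE; inhibitors lower polarization as more probe stays unbound to SIAE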
* hit, by the source's call; / = not tested or not shown; ! = a repeat was not active. Sampled rows, rich in hits. Any-hit rate of the full collection: about 2.4%.

SMILES	JMJD2C inh	HTRA1 inhibitor	ABHD4 inh	SIAE inh	PRMT1 FP inh	SIAE inh conf
O=C(NC(Cc1c[nH]c2ccccc12)C(=O)Nc1ccc(F)c([N+](=O)[O-])c1)c1cccs1 (stereo unspecified)	1	-21	-10	19*	-1	-30
CN(C)c1ccc(C(CNS(=O)(=O)c2ccc(F)c(F)c2)c2c[nH]c3ccccc23)cc1 (stereo unspecified)	-5	11	-10	27*	1	3
CC(=O)Nc1ccc(NC(=O)C(C)OC(=O)COc2ccc(Nc3ccccc3)cc2)cc1 (stereo unspecified)	2	12	8	23*	11	8
CN(Cc1ccccc1)C(=O)OCc1cn(Cc2ccc(F)c(F)c2)nn1	/	/	4	-8	-1	/
O=C(OCC#CCSc1nnc(-c2cccc3ccccc23)o1)c1ccc(F)nc1	/	/	-17	-11	12	/
CC(C)(C)c1ccc(/C=C/C(=O)c2ccc(NC3=NCCCS3)cc2)cc1	6	-56	4	21*	0	12
CC(C)CN1C(=O)[C@@]2(CC(=O)N(C)C2c2ccccc2)c2cc(-n3cc(CN(C)C)nn3)ccc21 (stereo partly specified)	/	/	-4	6	1	/
O=C1[C@@H]2CSCN2C(=O)CN1Cc1ccccc1F	-6	-1	0	19*	-8	3
CCc1c(C)c2ccc(OCC(N)=O)cc2oc1=O	-2	4	-2	24*	-3	2
CC(C)CCCC(C)CCOC(=O)CN1CCCC1 (stereo unspecified)	1	3	1	18*	-3	-1
NC(=O)c1ccc(SCC(=O)OCC(=O)NCC2CCCCC2)c([N+](=O)[O-])c1	-3	-3	8	11	20	/
C[n+]1c(/C=C/c2ccc3c(c2)OCO3)ccc2ccccc21	8	1	5	0	2	/
COc1ccc(-c2nc(C)sc2CC(=O)O)cc1OC	-2	-1	4	18*	-1	4
CN(C)c1ccc(CNc2ccc3c(c2)ncn3C(C)(C)C)cc1	-3	11	3	18*	-3	3
O=C(COC(=O)C1CCN(S(=O)(=O)c2ccc3c(c2)OCCO3)CC1)Nc1cccc2ccccc12	4	2	0	18*	-4	-1
OC(c1ccc(Cl)c(Cl)c1)c1ncc(-c2ccccc2C(F)(F)F)[nH]1 (stereo unspecified)	/	/	-30	-2	0	/
O=C(Nc1ccc(F)cc1)OCc1cn(Cc2cccc(Cl)c2)nn1	/	/	-4	-7	2	/
CCC12CCCN3CCc4c(n(c5ccccc45)C(O)(C(=O)OC)C1)C32 (stereo unspecified)	-7	14	10	21*	3	3
CCc1nc2c(OCc3ccc(C(F)(F)F)cc3)cccn2c1N(C)C(=O)C(C)C	/	/	-3	0	-5	/
COc1ccc(N2CC(=O)N(c3ccc(OC)c(OC)c3)CC2=O)cc1OC	3	2	1	19*	-4	-3
CCCn1c(NC(=O)c2ccccc2)nc(Cc2ccccc2)c1-c1ccc(OC)cc1	/	/	8	-1	2	/
COc1ccc(NC(=O)N(C)C[C@H]2Oc3ccc(NS(=O)(=O)c4ccc(F)cc4)cc3C(=O)N([C@H](C)CO)C[C@@H]2C)cc1	/	-5	10	18*	-2	3
CN(CCc1ccccn1)C(=O)Nc1ccc(Cl)cc1	2	1	3	2	1	/
Cc1[nH]c2ccccc2c1/C=N/NC(=S)NCc1ccccc1	15	24	19	22*	1	19*
CC(=O)Nc1ncc2c(n1)CC(c1ccco1)CC2=O (stereo unspecified)	3	1	3	3	0	/
SMILES	JMJD2C inh	HTRA1 inhibitor	ABHD4 inh	SIAE inh	PRMT1 FP inh	SIAE inh conf
Cc1ccc(C2CCC3(CCC(=O)N3CCOC(=O)Nc3ccc(F)cc3)CC2)cc1 (stereo unspecified)	/	/	-16	18*!	4	-12
CCCCCn1cc(CCC(=O)Nc2ccc(N(C)c3ccccn3)cc2)c2ccccc21	/	/	-1	26*	-2	27*
CC[C@]12c3[nH]c4cc(-c5ccco5)ccc4c3CCN1C(=O)[C@@H](CC(=O)NCC13CC4CC(CC(C4)C1)C3)C[C@@H]2C(=O)N1CCN(C(=O)C2CC2)CC1	/	0	17	4	11	/
COc1ccc2c(Cl)c(C(=O)N/N=C/c3c(C)[nH]c4ccccc34)sc2c1	-41	0	7	23*	-1	10
O=C(Cc1csc(NC(=O)c2ccc(F)cc2)n1)NO	-7	14	2	24*	-2	17
COC(=O)[C@]1(C)CN(C(=O)OC(C)(C)C)C2=C1C(=O)C[C@@](C)(C(=O)OC(C)(C)C)C2	/	/	-2	4	1	/
COc1cccc2c1nc(C)c1cc(C)oc12	44	-3	12	3	1	/
C=CCN1C(=O)[C@H](CC(=O)N2CCOCC2)[C@@]2(C(=O)OCC)CCCC=C12	/	/	2	5	-6	/
CCOC(=O)c1ccc2c(c1)n(CC)c(/C=C/Nc1ccccc1)[n+]2CC	-15	-1	2	18*	-6	5
NC(=O)c1ccc(NC(=O)CN2CCN(S(=O)(=O)c3ccc4c(c3)OCCO4)CC2)cc1	11	-7	-12	-4	6	/
CC(=O)Nc1ccc(N2C(=O)CC(Sc3nc4ccccc4s3)C2=O)cc1 (stereo unspecified)	8	-3	-4	3	16	/
Cc1nn(Cc2ccc(Cl)cc2Cl)c(C)c1NC(=O)c1nc2n(n1)C(C(F)F)CC(C)N2 (stereo unspecified)	/	0	6	31*	0	2
Cc1cccc(C(=O)NCC(=O)NC(C)CCc2ccccc2)c1 (stereo unspecified)	15	-4	-3	20*	1	-1
CCOC(Cn1cc([N+](=O)[O-])c(=O)[nH]c1=O)OCC	/	-1	-1	9	-4	/
CCN(CC)c1ccc(NC(=O)c2ccc3c(c2)OCO3)c(C)c1	-7	1	3	20*	-5	-5
CCN(CC(=O)c1c(N)n(C)c(=O)n(C)c1=O)c1cccc2ccccc12	1	10	13	20*	1	7
Cc1ccc(/C=C/C(=O)c2ccc(O)cc2)cc1	-13	-4	-31	-7	2	/
O=c1c2ccccc2oc2cc(Br)ccc12	/	-14	2	20*	0	4
CS(=O)(=O)c1cnc(-c2ccccc2)nc1Sc1ccc(F)cc1	7	-2	4	17*	-2	5
